Experimental data reported in ChEMBL document CHEMBL1128337, “Synthesis and cytotoxic activity of 6-vinyl- and 6-ethynyluridine and 8-vinyl-and 8-ethynyladenosine” (J Med Chem, 1995).

Tests used:
Assay type in all cases: functional, cell-based
MOLT-4F = assay: Compound was tested for the inhibition of human T-lymphoblast Molt/4F cell proliferation
Method in brief: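 Molt/4F cells in RPMI-1640 with 10% fetal calf serum, 2 mM L-glutamine, 0.075% NaHCO3. Plated at 6.25 × 10⁴ cells/well across varying compound concentrations and grown 72 h at 37 °C, humidified CO2 atmosphere. Cells counted with Coulter counter. IC50 = concentration reducing viable cell number by 50%. Means of at least two or three independent experiments.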

FM3A = assay: Compound was tested for the inhibition of murine mammary carcinoma FM3A cell proliferation; details: Mus musculus
Method in brief: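 FM3A cells in Eagle's minimal essential medium with 10% fetal calf serum, 2 mM L-glutamine, 0.075% NaHCO3. Seeded 5 × 10⁴ cells/well (200 μL) with varying compound concentrations and incubated 48 h at 37 °C, humidified CO2 atmosphere. Cell number from Coulter counter. IC50 = concentration reducing viable cells by 50%.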

MT4 = assay: Compound was tested for the inhibition of human T-lymphoblast MT-4 cell proliferation
Method in brief: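 MT-4 cells grown in RPMI-1640 with 10% fetal calf serum, 2 mM L-glutamine, 0.075% NaHCO3. Seeded at 6.25 × 10⁴ cells/well with varying compound concentrations and cultured 120 h at 37 °C, humidified CO2 atmosphere. Viable cells counted by trypan blue staining under microscope. IC50 = concentration reducing viable cell number by 50%. Means of at least two or three independent experiments.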

L1210 = assay: Compound was tested for the inhibition of murine leukemia L1210 cell proliferation; details: Mus musculus
Method in brief: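 L1210 cells maintained in Eagle's minimal essential medium with 10% fetal calf serum, 2 mM L-glutamine, 0.075% NaHCO3. Exposed to varying compound concentrations at 5 × 10⁴ cells/well (200 μL) and grown 48 h at 37 °C, humidified CO2 atmosphere. Counted with Coulter counter. IC50 = concentration reducing viable cells by 50%. Means of at least two or three independent experiments.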

Row | Structure (SMILES) | IC50 (MOLT-4F) [µM] | IC50 (FM3A) [µM] | IC50 (MT4) [µM] | IC50 (L1210) [µM]
1 | C=Cc1nc2c(N)ncnc2n1[C@@H]1O[C@H](CO)[C@@H](O)[C@H]1O | 6.5 | 145 | 15 | 190
2 | C#Cc1nc2c(N)ncnc2n1[C@@H]1O[C@H](CO)[C@@H](O)[C@H]1O | 25 | 27 | 22 | 54
3 | C#Cc1cc(=O)[nH]c(=O)n1C1O[C@H](CO)[C@@H](O)[C@H]1O (stereo partly specified) | > 372 | > 372 | 286 | > 372
4 | C=Cc1cc(=O)[nH]c(=O)n1C1O[C@H](CO)[C@@H](O)[C@H]1O (stereo partly specified) | 14 | 24 | 11 | 21
